Series [1] deals with Mycobacterium tuberculosis. The experiment in a line: Antimycobacterial activity against XDR Mycobacterium tuberculosis isolate X_60 by two fold serial dilution based fluorescence assay. The series is classed as functional. The method, boiled down:
(§1)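 MGIT 960 (BACTEC) broth assay in 7H9 with 1% OADC and 0.05% Tween 80. Compounds are 10 mM DMSO stocks, two-fold serially diluted, final DMSO ≤1.2%, top concentration 10 µM. Tubes incubated at 37°C with growth units read daily. MIC99 is set against a 1% drug-free growth control tube.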

The test system of series [2] is Mycobacterium tuberculosis. The experiment in a line: Antimycobacterial activity against XDR Mycobacterium tuberculosis isolate X_3 at 10 uM by two fold serial dilution based fluorescence assay. The series is classed as functional. The method, boiled down: as §1
Series [3] relates to Mycobacterium tuberculosis. The experiment in a line: Antimycobacterial activity against XDR Mycobacterium tuberculosis isolate X_61 by two fold serial dilution based fluorescence assay. The series is classed as functional. Summed up:
as §1

Series [4] can be described thus: Cytotoxicity against human THP1 cells assessed as decrease in cell viability after 24 hrs by MTT assay. The series is classed as cell-based. Particulars: THP-1 cells. The method, boiled down:
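THP-1 cells at 1.5 x 10^4/well are exposed to a range of compound concentrations for 24 h. MTT is then added for 4 h at 37°C, followed by solubilisation buffer for 30 min. A570 is read. Cytotoxicity % = 100 − [100 × (OD with drug/OD without drug)]. An IC20 cut-off is used to set concentrations for the macrophage work.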
For orientation: Formazan colour is commonly taken as a measure of viable cells.

The next series deals with CHO. The experiment in a line: Cytotoxicity against CHO cells. Particulars: Cricetulus griseus. The series is classed as cell-based.
Series [5] relates to Mycobacterium tuberculosis. The experiment in a line: Antimycobacterial activity against XDR Mycobacterium tuberculosis isolate TT149 at 10 uM by two fold serial dilution based fluorescence assay. The series is classed as functional. Summed up: as §1
The test system of series [6] is Mycobacterium tuberculosis. The experiment in a line: Antimycobacterial activity against Mycobacterium tuberculosis H37Rv by two fold serial dilution based fluorescence assay. The series is classed as functional. The method, boiled down: as §1

Structures are written as SMILES. ≈ marks a conversion by molar mass, not a printed value. Calls of active or inactive are those of the source.

For the compound `O=C(NNCCCN1CCC(N2c3ccccc3Sc3ccc(Cl)cc32)CC1)c1ccncc1`, the figures for the MIC99 in series [1], in series [3] and in series [6] were greater than 10 µM, greater than 10 µM and 1 µM (≈ 0.494 µg/mL), respectively. In addition, the result in series [2] and in series [5] was inactive. Further, the IC20 at 24 h in series [4] was 2.2 µM. Moreover, 37.4 µM corresponded to half-maximal inhibition with CHO (IC50).
Consider `O=C(NNCCCN1CCN(C(c2ccccc2)(c2ccccc2)c2ccccc2)CC1)c1ccncc1`, for which the MIC99 in series [1] is 2.5 µM (≈ 1.26 µg/mL); in series [3], 2.5 µM (≈ 1.26 µg/mL); in series [6], 1.25 µM (≈ 0.632 µg/mL). Further, the outcome in series [2] and in series [5] was inactive. The same compound yielded an IC50 in the series on CHO of 97.6 µM.
Take `O=C(NNCCCN1CCN(CC(O)(c2ccccc2)c2ccccc2)CC1)c1ccncc1`: the MIC99 is greater than 10 µM in series [1], 5 µM (≈ 2.3 µg/mL) in series [3] and 1.25 µM (≈ 0.574 µg/mL) in series [6]. Also, the outcome in series [2] and in series [5] was inactive. The compound further gave an IC50 in the series with CHO of 174 µM.
Regarding `O=C(NNCCCN1c2ccccc2Sc2ccc(Cl)cc21)c1ccccc1`, the outcome in series [2] and in series [5] was inactive. For the same compound, the IC20 at 24 h in series [4] was greater than 100 µM. The compound further showed an MIC99 in series [6] greater than 10 µM.
For the compound `O=C(NNCCCN1c2ccccc2Sc2ccc(Cl)cc21)c1ccncc1`, the result in series [2] and in series [5] was inactive. Also, the concentration for an effect of 20% (IC20) at 24 h in series [4] came out at 24.4 µM. In addition, the MIC99 in series [6] was found to be 0.25 µM (≈ 0.103 µg/mL).
For the compound `CN(C)CCCN1c2ccccc2Sc2ccc(Cl)cc21` [CHLORPROMAZINE], the IC20 at 24 h in series [4] was 4 µM.
`O=C(NNCCCNCCCN1c2ccccc2Sc2ccc(Cl)cc21)c1ccncc1`: the outcome in series [2] and in series [5] was inactive. The MIC99 in series [6] stood at 5 µM (≈ 2.34 µg/mL).
As to `O=C(NNCCCN1CCN(C2c3ccccc3CCc3ccccc32)CC1)c1ccncc1`, the outcome in series [2] and in series [5] was inactive. Further, the MIC99 in series [6] worked out at 5 µM (≈ 2.28 µg/mL).
Take `O=C(NNCCCNCCCN1c2ccccc2Sc2ccccc21)c1ccncc1`: the outcome in series [2] and in series [5] was inactive. The same compound showed an MIC99 in series [6] of 5 µM (≈ 2.17 µg/mL).
With `O=C(NNCCCN1CCC(=C2c3ccccc3C=Cc3ccccc32)CC1)c1ccncc1`, the MIC99 was greater than 10 µM in series [1], 5 µM (≈ 2.25 µg/mL) in series [3] and 1.25 µM (≈ 0.563 µg/mL) in series [6]. The result in series [2] and in series [5] was inactive. Besides, the IC50 with CHO amounted to 148 µM.
Turning to `O=C(NNCCCN1c2ccccc2Sc2ccccc21)c1ccccc1`, the outcome in series [2] and in series [5] was inactive. In addition, the IC20 at 24 h in series [4] was greater than 100 µM. Besides, in series [6], the MIC99 is greater than 10 µM.
Regarding `O=C(NNCCCN1CCC(=C2c3ccccc3Sc3ccc(Cl)cc32)CC1)c1ccncc1`, the MIC99 was greater than 10 µM in series [1], 2.5 µM (≈ 1.23 µg/mL) in series [3] and 0.625 µM (≈ 0.307 µg/mL) in series [6]. Besides, the result in series [2] and in series [5] was inactive. The compound also registered an IC50 with CHO of 296 µM.
`O=C(NNCCCN1c2ccccc2CCc2ccccc21)c1ccncc1`: the result in series [2] and in series [5] was inactive. Besides, the IC20 at 24 h in series [4] was greater than 100 µM. The MIC99 in series [6] was found to be 1 µM (≈ 0.372 µg/mL).
Consider `O=C(NNCCCN1CCC(N2c3ccccc3Sc3ccccc32)CC1)c1ccncc1`, for which the MIC99 is greater than 10 µM in series [1], 2.5 µM (≈ 1.15 µg/mL) in series [3] and 5 µM (≈ 2.3 µg/mL) in series [6]. Further, the result in series [2] and in series [5] was inactive. The compound also had an IC50 with CHO of 122 µM.
As to `NNC(=O)c1ccncc1` [ISONIAZID], the MIC99 in series [1] is greater than 10 µM; in series [2], greater than 10 µM; in series [3], 2.5 µM (≈ 0.343 µg/mL); in series [5], greater than 10 µM; in series [6] it was 0.73 µM (≈ 0.1 µg/mL). Moreover, in series [4], the IC20 at 24 h was greater than 100 µM. In the series with CHO, this compound came in with an IC50 greater than 100 µM.
For the compound `O=C(NNCCCN1CCN(C(c2ccccc2)c2ccccc2)CC1)c1ccncc1`, the MIC99 in series [1] was greater than 10 µM; in series [3], 5 µM (≈ 2.15 µg/mL); in series [6], 5 µM (≈ 2.15 µg/mL). Further, the outcome in series [2] and in series [5] was inactive. Besides, the IC50 in the series with CHO was determined as 48.1 µM.
Turning to `O=C(NNCCCN1CCC(=C2c3ccccc3Sc3ccccc32)CC1)c1ccncc1`, the results for the MIC99 in series [1], in series [3] and in series [6] were greater than 10 µM, 2.5 µM (≈ 1.14 µg/mL) and 1.25 µM (≈ 0.571 µg/mL), respectively. For the same compound, the outcome in series [2] and in series [5] was inactive. Moreover, half-maximal inhibition with CHO (IC50) required 152 µM.
On to `O=C(NNCCCN1c2ccccc2Sc2ccccc21)c1ccncc1`, for which the outcome in series [2] and in series [5] was inactive. For the same compound, the IC20 at 24 h in series [4] is greater than 100 µM. The compound also had an MIC99 in series [6] of 1 µM (≈ 0.376 µg/mL).

In general, MIC99 refers to an inhibitory concentration at the 99% level, which refers to growth in some studies and to a panel of isolates in others. The low end stands for greater potency, the high end for weaker potency. A word on the IC20: it is the concentration at which the effect reaches the 20% level. One may read the IC50 as the midpoint of a concentration-inhibition curve. Read a low IC50 as inhibition by little substance.

The values are drawn from ChEMBL document CHEMBL4184228, “Reversed isoniazids: Design, synthesis and evaluation against Mycobacterium tuberculosis” (Bioorg Med Chem, 2018).
